The source made the active and inactive calls.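 The calls were made as follows, unless noted: active = viability at or below 10% of carrier control in both of two separate runs; inconclusive = viability at or below 10% in only one of the two runs; inactive = the rest.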

From PubChem BioAssay come the findings set out here.

Test [1] is described as follows: reduced viability of SK-BR-3 breast cancer cells – cell-based, 24 h, human, pilot screen (AID 572).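 Also: compound exposure lasted between 18 and 24 h rather than exactly 24 h; 100% = carrier-treated control wells.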 As to conditions: SK-BR-3 viability, CellTiter-Glo luminescence, at 10 µM, stronger effect = lower value.
Test [2] is described as follows: HUVEC growth inhibition – cell-based, human, primary screen (AID 575;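 active = viability at or below 30% in both replicate assays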;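 also: 100% = median of untreated cell wells with 0.1% DMSO on each plate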). As to conditions: HUVEC proliferation, CellTiter-Glo luminescence, 72 h; at 10 µM; stronger effect = lower value. The method in brief: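 System: primary human umbilical vein endothelial cells; Quantity: 1250 endothelial cells in each well; Buffer or medium: supplemented EBM, 2% fetal bovine serum; Doses: one dose, 10 µM final, 0.1% DMSO; Incubation: 72 h compound incubation; Technique: ATP-based CellTiter-Glo luminescent read; Evaluation: percent of median DMSO-control luminescence; Controls: vehicle and MePR control wells.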
A general note: In ATP-based viability assays light output follows the ATP content of the culture.

Test [3] is described as follows: H69AR cell proliferation blockers – human, duplicate replicates, primary screen (AID 580;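 active = viability at or under a set limit in both replicates, limit being median viability minus 3 SD, cut at about 48% in these data, passing the limit was not always enough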;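 also: 100% = mean luminescence of untreated wells and 0% = no signal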). The settings on record: H69AR lung tumor cells viability, ATP luminescence, 72 h; at 10 µM; stronger effect = lower value.
Test [4] can be described thus: MRP1 drug-resistance reversers in H69AR cells – cell-based, doxorubicin co-treatment, pilot screen (AID 601;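 active = viability loss from added drug above about 55%, and viability with drug at most 40%, in both replicates, limit read from the data, passing the limit was not always enough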). As to conditions: CellTiter-Glo, 72 h, at 10 µM; for differential viability (reversal): stronger effect = higher value.
Test [5] is described as follows: yeast transport mutant growth inhibition pilot in 384-well plates, post-Golgi transport modulator project (AID 636; in the data active = inhibition above about 31%). The settings on record: absorbance 615 nm, about 18 h, stronger effect = higher value.
A short description of test [6]: growth suppression of yeast trafficking mutant, preliminary HTS, modulators of trafficking downstream of Golgi apparatus project, 1536-format plate, OD 615 nm (AID 637; in the data active = inhibition above about 30%). As to conditions: yeast transport mutant growth, absorbance 615 nm, 18 h; stronger effect = higher value.
[7] abbreviates: H69AR cells + 2 uM doxorubicin, measured here: viability with 2 uM doxorubicin, stronger effect = lower value.
The mark [8] stands for this setting: H69AR cells, compound alone cytotoxicity.

Usually viability stands for a read-out of living cells in per cent, often relative to untreated cells. As usually defined, the inhibition is the relative decrease from the control value, in per cent. `Cc1ccccc1Cc1c(C)nc2c(C(=O)N3CCN(Cc4ccc5c(c4)OCO5)CC3)cnn2c1C`: the viability is 103% (inactive) in test [1]; 59.6% (inactive) in test [2]; 79% (inactive) in test [3]; 72.1% in test [4] (setting [7]); 79% in test [4] (setting [8]). In addition, the differential viability (reversal) in test [4] (H69AR cells + 2 uM doxorubicin) is 6.94% (inactive). The values for the inhibition in test [5] and in test [6] were -1.04% (inactive) and 1.48% (inactive), respectively.

As for `O=C(NCc1ccco1)c1ccccc1Nc1ccc(F)cc1`, the viability in test [1] is 80% (inactive); in test [2], 97.1% (inactive); in test [3], 79.2% (inactive); in test [4] (setting [7]), 73.6%; in test [4] (setting [8]), 79.2%. The differential viability (reversal) in test [4] (H69AR cells + 2 uM doxorubicin) was 5.57% (inactive). Moreover, the inhibition in test [5] is -7.03% (inactive); in test [6] it was -7.09% (inactive).

On to `COc1cc(C(=O)OCc2cc3ccccc3[nH]c2=O)cc(OC)c1OC`, for which the viability in test [1] was 117% (inactive); in test [2] it was 68.6% (inactive); in test [3] it was 82.4% (inactive); in test [4] (setting [7]), 71.1%; in test [4] (setting [8]), 82.4%. Also, the differential viability (reversal) in test [4] (H69AR cells + 2 uM doxorubicin) is 11.3% (inactive). Besides, the inhibition in test [5] was -2.8% (inactive); in test [6] it was -2.91% (inactive).

Turning to `CC(C)Oc1ccc2c(=O)c(-c3ccccc3)coc2c1`, the viability is 121% (inactive) in test [1]; 87% (inactive) in test [2]; 89.7% (inactive) in test [3]; 82.8% in test [4] (setting [7]); 89.7% in test [4] (setting [8]). Moreover, the differential viability (reversal) in test [4] (H69AR cells + 2 uM doxorubicin) was 6.81% (inactive). The inhibition in test [5] is -1.04% (inactive); in test [6], -0.17% (inactive).

Regarding `CCN=C1SC(CC(=O)Nc2ccccc2OCC)C(=O)N1CC` (configuration not stated), the viability in test [1] was 96% (inactive); in test [2], 94.3% (inactive); in test [3], 94.5% (inactive); in test [4] (setting [7]), 86.4%; in test [4] (setting [8]) it was 94.5%. Moreover, in test [4] (H69AR cells + 2 uM doxorubicin), the differential viability (reversal) is 8.11% (inactive). The inhibition was -2.05% (inactive) in test [5] and -2.74% (inactive) in test [6].

On to `CCOC(=O)N1CCC(N(CCCOC)C(=O)Nc2ccc(CC)cc2)CC1`, for which the viability in test [1] was 106% (inactive); in test [2] it was 92.7% (inactive); in test [3] it was 98.9% (inactive); in test [4] (setting [7]), 86%; in test [4] (setting [8]), 98.9%. The differential viability (reversal) in test [4] (H69AR cells + 2 uM doxorubicin) was 13% (inactive). Besides, the inhibition in test [5] is -0.26% (inactive); in test [6], -2.3% (inactive).

Regarding `c1ccc(-c2cc(-c3nc(-c4ccccn4)no3)c3ccccc3n2)cc1`, the viability is 139% (inactive) in test [1]; 63.9% (inactive) in test [2]; 59% (inactive) in test [3]; 56.3% in test [4] (setting [7]); 59% in test [4] (setting [8]). Moreover, the differential viability (reversal) in test [4] (H69AR cells + 2 uM doxorubicin) is 2.75% (inactive). Also, the inhibition in test [5] is -2.7% (inactive); in test [6], 8% (inactive).

As for `COc1ccc(NC(=O)N2CCC(c3nc(-c4cccs4)no3)CC2)cc1`, the viability was 121% (inactive) in test [1]; 98.3% (inactive) in test [2]; 95.6% (inactive) in test [3]; 80.2% in test [4] (setting [7]); 95.6% in test [4] (setting [8]). For the same compound, in test [4] (H69AR cells + 2 uM doxorubicin), the differential viability (reversal) was 15.4% (inactive). The results for the inhibition in test [5] and in test [6] were -2.4% (inactive) and 0.73% (inactive), respectively.

Regarding `Cc1ccc(C2=N/C(=C/N3CCOCC3)C(=O)O2)cc1`, the viability in test [1] is 84% (inactive); in test [2], 82.5% (inactive); in test [3], 90.6% (inactive); in test [4] (setting [7]) it was 77.5%; in test [4] (setting [8]) it was 90.6%. Further, the differential viability (reversal) in test [4] (H69AR cells + 2 uM doxorubicin) is 13.1% (inactive). Also, the inhibition in test [5] was -2.08% (inactive); in test [6], -7.21% (inactive).

For `CN(C(=O)c1ccccn1)c1nnc(-c2cccnc2)s1`, the viability in test [1] was 97% (inactive); in test [2], 90.6% (inactive); in test [3], 111% (inactive); in test [4] (setting [7]), 93.5%; in test [4] (setting [8]) it was 111%. Further, the differential viability (reversal) in test [4] (H69AR cells + 2 uM doxorubicin) was 17.8% (inactive). The inhibition in test [5] is -5.07% (inactive); in test [6], -2.26% (inactive).

`COc1ccc(Cl)cc1NC(=O)CCN1CCN(c2ccccc2C)CC1`: the viability in test [1] was 70% (inactive); in test [2], 110% (inactive); in test [3], 97.1% (inactive); in test [4] (setting [7]), 91.6%; in test [4] (setting [8]), 97.1%. Besides, the differential viability (reversal) in test [4] (H69AR cells + 2 uM doxorubicin) was 5.5% (inactive). Also, the inhibition is -8.11% (inactive) in test [5] and -0.36% (inactive) in test [6].

Consider `CCCNC(=O)N1CCN(S(=O)(=O)c2ccc(C)c(C)c2)CC1`, for which the viability in test [1] is 85% (inactive); in test [2] it was 112% (inactive); in test [3], 95% (inactive); in test [4] (setting [7]), 95.7%; in test [4] (setting [8]) it was 95%. Further, the differential viability (reversal) in test [4] (H69AR cells + 2 uM doxorubicin) was -0.65% (inactive). The inhibition is 3.42% (inactive) in test [5] and 0% (inactive) in test [6].

`CC(C)Sc1nc(N2CCCC2)c2c(c1C#N)CC(C)(C)OC2`: the viability in test [1] was 90% (inactive); in test [2], 71.2% (inactive); in test [3], 80.2% (inactive); in test [4] (setting [7]) it was 37.5%; in test [4] (setting [8]), 80.2%. Also, the differential viability (reversal) in test [4] (H69AR cells + 2 uM doxorubicin) is 42.7% (inactive). The inhibition is -2.88% (inactive) in test [5] and -4.84% (inactive) in test [6].

As for `CCC(CCC(=O)Nc1cccc(C(=O)O)c1)C(=O)O` (configuration not stated), the viability in test [1] is 62% (inactive); in test [2], 107% (inactive); in test [3], 103% (inactive); in test [4] (setting [7]), 101%; in test [4] (setting [8]), 103%. The differential viability (reversal) in test [4] (H69AR cells + 2 uM doxorubicin) is 2.19% (inactive). The inhibition in test [5] was -0.82% (inactive); in test [6], 2.36% (inactive).

In the case of `CCCCCC(=O)N(CN1C(=O)CCC1=O)c1ccccc1`, the viability in test [1] is 93% (inactive); in test [2], 104% (inactive); in test [3], 90.9% (inactive); in test [4] (setting [7]) it was 87.4%; in test [4] (setting [8]), 90.9%. In addition, in test [4] (H69AR cells + 2 uM doxorubicin), the differential viability (reversal) was 3.52% (inactive). Further, the inhibition in test [5] is -7.3% (inactive); in test [6] it was -0.73% (inactive).

Turning to `O=C(CN1C(=O)COc2ccccc21)N(Cc1cccnc1)Cc1ccccc1F`, the viability in test [1] was 78% (inactive); in test [2], 96.6% (inactive); in test [3] it was 83.5% (inactive); in test [4] (setting [7]), 74.9%; in test [4] (setting [8]) it was 83.5%. In test [4] (H69AR cells + 2 uM doxorubicin), the differential viability (reversal) was 8.57% (inactive). For the same compound, the inhibition in test [5] is -2.97% (inactive); in test [6], 0.55% (inactive).

Consider `CCN(CC)CCOC(=O)C1(c2ccc(OC)c(OC)c2)CCCC1`, for which the viability is 89% (inactive) in test [1]; 99.6% (inactive) in test [2]; 82.7% (inactive) in test [3]; 80.5% in test [4] (setting [7]); 82.7% in test [4] (setting [8]). In addition, the differential viability (reversal) in test [4] (H69AR cells + 2 uM doxorubicin) is 2.25% (inactive). The inhibition in test [5] is -5.14% (inactive); in test [6], 1.45% (inactive).

Turning to `CCOc1nc(-c2ccccc2)ccc1-c1noc(-c2ccc(OC)c(OC)c2)n1`, the viability is 68% (inactive) in test [1]; 85.1% (inactive) in test [2]; 67.1% (inactive) in test [3]; 71.2% in test [4] (setting [7]); 67.1% in test [4] (setting [8]). Further, the differential viability (reversal) in test [4] (H69AR cells + 2 uM doxorubicin) was -4.04% (inactive). The figures for the inhibition in test [5] and in test [6] were -1.43% (inactive) and -4.43% (inactive), respectively.

In the case of `COc1ccccc1C1N(c2ccc(F)cc2)C(=O)C2CCCN21` (configuration not stated), the viability in test [1] was 102% (inactive); in test [2] it was 111% (inactive); in test [3], 108% (inactive); in test [4] (setting [7]), 90.1%; in test [4] (setting [8]) it was 108%. Further, the differential viability (reversal) in test [4] (H69AR cells + 2 uM doxorubicin) was 17.8% (inactive). The inhibition is -5.07% (inactive) in test [5] and -1.27% (inactive) in test [6].
